Measured values from ChEMBL document CHEMBL3763117, “Design, synthesis and biological evaluation of imidazo[2,1-b]thiazole and benzo[d]imidazo[2,1-b]thiazole derivatives as Mycobacterium tuberculosis pantothenate synthetase inhibitors” (Bioorg Med Chem, 2016).
Values after ≈ are worked out from the molar mass of the structure shown. Active and inactive are the calls of the source. The calls are words filed in the database; no cut-off is given here.

Legend:
Pantothenate synthetase = molecular target: T1, Pantothenate synthetase (Mycobacterium tuberculosis, UniProt P9WIL5); assay: Inhibition of Mycobacterium tuberculosis pantothenate synthetase using pantoic acid as substrate and beta-alanine as reactant assessed as NAD+ formation by spectrophotmetry in presence of NADH
T1 sequence (P9WIL5 whole entry): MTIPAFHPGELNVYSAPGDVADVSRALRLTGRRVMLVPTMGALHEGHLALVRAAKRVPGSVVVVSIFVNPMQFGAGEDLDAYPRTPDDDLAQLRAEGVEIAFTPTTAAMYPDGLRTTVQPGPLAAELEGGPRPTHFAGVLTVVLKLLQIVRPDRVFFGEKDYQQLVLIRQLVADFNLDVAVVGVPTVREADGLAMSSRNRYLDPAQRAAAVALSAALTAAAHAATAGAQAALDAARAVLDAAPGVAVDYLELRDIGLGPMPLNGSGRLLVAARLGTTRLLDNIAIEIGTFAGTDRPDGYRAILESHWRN
Outline: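 Recombinant MTB PS (panC, Rv3602c) expressed in E. coli BL21(DE3). Coupled assay in 100 mM HEPES pH 7.8: 0.4 mM NADH, 5 mM pantoic acid, 5 mM β-alanine, 10 mM ATP, 10 mM MgCl2, 1 mM phosphoenolpyruvate, with myokinase, pyruvate kinase and lactate dehydrogenase. Compounds were tested from 25 µM downward. Reaction was started with PS; NADH depletion was read at 340 nm at 37 °C, background-corrected.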

[1] = system: Mycobacterium tuberculosis; assay: Antimycobacterial activity against Mycobacterium tuberculosis H37Rv ATCC 27294 after 7 days by microplate Alamar blue assay; type: functional; conditions: H37Rv ATCC 27294, 168 h
Outline: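 MABA against M. tuberculosis H37Rv. Inoculum came from LJ medium, resuspended in 7H9-S (7H9, 0.1% casitone, 0.5% glycerol, OADC), adjusted to McFarland No. 1 and diluted 1:20. Two-fold dilutions spanned 50 to 0.78 µg/mL, in duplicate. Plates ran 7 days at 37 °C, then alamar blue was added overnight. MIC was the lowest concentration preventing the blue-to-pink change.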

[2] = Cytotoxicity against mouse RAW264.7 cells assessed as inhibition of cell viability at 50 uM after 72 hrs by MTT assay; type: cell-based; conditions: read-out: INH
Outline: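 RAW 264.7 mouse macrophages were exposed to compound at 50 µM for 72 h. Viability was read as MTT conversion to formazan.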

Mycobacterium marinum [3] = assay: Antimycobacterial activity against Mycobacterium marinum ATCC BAA-535 infected in Zebra fish model assessed as reduction in bacterial load at 5 mg/kg, po administered for 7 days measured after 14 days by MPN assay; type: functional
Outline: (§1)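 Adult zebra fish infected with M. marinum ATCC BAA-535 (grown at 30 °C in Middlebrook 7H9 broth). Oral treatment began 7 days post infection and ran for 7 days. Fish were then sacrificed and homogenised in 7H9 broth. Homogenate was serially diluted to 10^-6, plated in 48-well plates and incubated at 30 °C. Bacterial count was by MPN.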

[4] = system: Mycobacterium tuberculosis; assay: Antimycobacterial activity against nutrient starved Mycobacterium tuberculosis H37Rv assessed as reduction in bacterial load for 7 days measured after 28 days by microplate reader analysis; type: functional
Outline: (§2)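 H37Rv grown in 7H9/OADC, pelleted, washed twice and resuspended in PBS. It was starved in sealed bottles at 37 °C for 6 weeks. Cultures were exposed to drug at 10 µg/ml for 7 days at 37 °C. Ten-fold dilutions to 10^-6 in 7H9/OADC were plated in triplicate and incubated 28 days at 37 °C without agitation. Wells with visible growth were scored and MPN calculated.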

Mycobacterium marinum [5] = assay: Antimycobacterial activity against Mycobacterium marinum ATCC BAA-535 infected in Zebra fish model assessed as reduction in bacterial load at 10 mg/kg, po administered for 7 days measured after 14 days by MPN assay; type: functional; outline: as §1
[6] = system: Mycobacterium tuberculosis; assay: Antimycobacterial activity against nutrient starved Mycobacterium tuberculosis H37Rv assessed as reduction in bacterial load at 10 ug/ml incubated for 7 days measured after 28 days by microplate reader analysis; type: functional; outline: as §2

SMILES	IC50 (Pantothenate synthetase) [nM]	MIC [1] [µM]	cytotoxicity at 72 h, 50 µM [2] [%]	Activity (Mycobacterium marinum [3]) [deltalog10CFU/ml]	MIC [4] [µg/mL]	Activity (Mycobacterium marinum [5])	Activity [6] [deltalog10CFU/ml]
Cc1nc2sc3ccccc3n2c1C(=O)NNC(=O)c1cccc2ccccc12	1390	15.6 (≈ 6.25 µg/mL)	32				
COc1c(N2C[C@@H]3CCCN[C@@H]3C2)c(F)cc2c(=O)c(C(=O)O)cn(C3CC3)c12 [MOXIFLOXACIN]				2.9	0.78 (≈ 1.94 µM)		
Cc1nc2sc3ccccc3n2c1C(=O)Nc1ccccc1	1030	40.7 (≈ 12.5 µg/mL)	33.2				
Cc1nc2sc3ccccc3n2c1C(=O)N/N=C/c1ccc(Br)cc1	1020	15.1 (≈ 6.25 µg/mL)	10.1				
CC[C@@H](CO)NCCN[C@@H](CC)CO [ETHAMBUTOL]	> 25000	7.64 (≈ 1.56 µg/mL)					
CC1(C)S[C@@H]2[C@H](NC(=O)[C@H](N)c3ccc(O)cc3)C(=O)N2[C@H]1C(=O)O						inactive	
Cc1nc2sc3ccccc3n2c1C(=O)NNC(=O)c1ccccc1	1100	35.7 (≈ 12.5 µg/mL)	29.7				
Cc1nc2sccn2c1C(=O)NNC(=O)c1ccc(Oc2ccccc2)cc1	1230	7.96 (≈ 3.12 µg/mL)	2.98				
Cc1nc2sc3ccccc3n2c1C(=O)NCc1ccccc1	840	19.4 (≈ 6.25 µg/mL)	6.62				
NNC(=O)c1ccncc1 [ISONIAZID]	> 25000	0.72 (≈ 0.0987 µg/mL)			0.05 (≈ 0.365 µM)	1.8 deltalog10CFU/ml	1.1
Cc1nc2sccn2c1C(=O)N/N=C/c1ccccc1	580	23.2 (≈ 6.6 µg/mL)	23.1				
Cc1nc2sc3ccccc3n2c1C(=O)Nc1ccc(Br)cc1	520	16.2 (≈ 6.25 µg/mL)	20.9				
Cc1nc2sc3ccccc3n2c1C(=O)NC1CCCCC1	1020	19.9 (≈ 6.25 µg/mL)	13.4				
Cc1ccc(C(=O)NNC(=O)c2c(C)nc3sccn23)cc1	4990	5.96 (≈ 1.87 µg/mL)	39.2				2.1
Cc1nc2sc3ccccc3n2c1C(=O)N/N=C/c1ccc(N(C)C)cc1	1460	4.13 (≈ 1.56 µg/mL)	12.1				
Cc1nc2sccn2c1C(=O)N/N=C/c1ccc(Br)cc1	1200	34.4 (≈ 12.5 µg/mL)	22.2				
Cc1nc2sccn2c1C(=O)NC1CCCCC1	2000	11.8 (≈ 3.12 µg/mL)	32.1				
Cc1nc2sccn2c1C(=O)NCc1ccccc1	1060	11.5 (≈ 3.13 µg/mL)	12.7				

SMILES	IC50 (Pantothenate synthetase) [nM]	MIC [1] [µM]	cytotoxicity at 72 h, 50 µM [2] [%]	Activity (Mycobacterium marinum [3]) [deltalog10CFU/ml]	MIC [4] [µg/mL]	Activity (Mycobacterium marinum [5])	Activity [6] [deltalog10CFU/ml]
Cc1nc2sccn2c1C(=O)NNC(=O)C1CCCCC1	5380	20.4 (≈ 6.25 µg/mL)	31.2				
Cc1nc2sc3ccccc3n2c1C(=O)NNC(=O)C1CCCCC1	2910	17.5 (≈ 6.25 µg/mL)	45.4				
COc1cc(/C=N/NC(=O)c2c(C)nc3sccn23)cc(OC)c1OC	5610	33.4 (≈ 12.5 µg/mL)	1.17				
Cc1ccc(C(=O)NNC(=O)c2c(C)nc3sc4ccccc4n23)cc1	5830	17.1 (≈ 6.25 µg/mL)	53				
COc1cc(/C=N/NC(=O)c2c(C)nc3sc4ccccc4n23)cc(OC)c1OC	2070	29.4 (≈ 12.5 µg/mL)	16.2				
COc1ccc(NC(=O)c2c(C)nc3sccn23)cc1	5830	20.7 (≈ 5.96 µg/mL)	58.7				
Cc1nc2sc3ccccc3n2c1C(=O)NNC(=O)c1ccc(Oc2ccccc2)cc1	530	3.53 (≈ 1.56 µg/mL)	10.4			1.5 deltalog10CFU/ml	
Cc1nc2sccn2c1C(=O)N/N=C/c1ccc(N(C)C)cc1	2500	38.2 (≈ 12.5 µg/mL)	6.75				
Cc1nc2sc3ccccc3n2c1C(=O)N/N=C/c1ccc(C(F)(F)F)cc1	5310	16.5 (≈ 6.65 µg/mL)	16.1				
CCOc1ccc(NC(=O)c2c(C)nc3sc4ccccc4n23)cc1	2100	42 (≈ 14.7 µg/mL)	52.7				
Cc1nc2sccn2c1C(=O)Nc1ccc(Br)cc1	690	2.32 (≈ 0.78 µg/mL)	32.3				2
Cc1nc2sccn2c1C(=O)Nc1ccccc1	740	12.1 (≈ 3.12 µg/mL)	14.1				
Cc1nc2sccn2c1C(=O)N/N=C/c1ccc(C(F)(F)F)cc1	670	17.7 (≈ 6.25 µg/mL)	12.8				
Cc1nc2sc3ccccc3n2c1C(=O)N/N=C/c1ccccc1	2150	9.35 (≈ 3.13 µg/mL)	34.6				
CO[C@H]1/C=C/O[C@@]2(C)Oc3c(C)c(O)c4c(O)c(c(/C=N/N5CCN(C)CC5)c(O)c4c3C2=O)NC(=O)/C(C)=C\C=C\[C@H](C)[C@H](O)[C@@H](C)[C@@H](O)[C@@H](C)[C@H](OC(C)=O)[C@@H]1C [RIFAMPIN]				1.9	0.1 (≈ 0.122 µM)		2.1
Cc1nc2sccn2c1C(=O)NNC(=O)c1cccc2ccccc12	640	17.8 (≈ 6.25 µg/mL)	27.5				
Cc1nc2sccn2c1C(=O)NNC(=O)c1ccccc1	5310	40.1 (≈ 12 µg/mL)	10.3				
